According to ChEMBL document CHEMBL1133159, “Conformationally constrained analogues of diacylglycerol (DAG). 17. Contrast between sn-1 and sn-2 DAG lactones in binding to protein kinase C” (J Med Chem, 2000):

Assays:
[1] = biological target: T1, Protein kinase C alpha type (Homo sapiens, UniProt P17252); assay: Affinity for protein kinase-C alpha (PK-C alpha)
Procedure, shortened: (§1)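 Competitive displacement of bound [20-3H]phorbol 12,13-dibutyrate (PDBU) from recombinant single-isozyme PK-Cα in the presence of phosphatidylserine. ID50 was obtained by fitting the inhibition data points to a theoretical noncooperative competition curve.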

[2] = Partition coefficient (logP); type: physicochemical; conditions: octanol/water
[3] = biological target: T1, Protein kinase C alpha type; assay: Affinity for protein kinase C alpha; procedure, shortened: as §1

| Ki [1] [nM] | logP [2] | Ki [3] [nM] | Compound |
| --- | --- | --- | --- |
| 327 |  |  | CC(C)C(C/C=C1/CC([C@H](CO)OC(=O)CC(C(C)C)C(C)C)OC1=O)C(C)C (stereo not given in full) |
| 1200 | 6.3 | 1200 | CCCCCCCC/C=C1\CC([C@H](CO)OC(=O)CCCCCCCC)OC1=O (stereo not given in full) |
| 1090 | 6.08 |  | CCCCCCCCC(=O)O[C@@H](CO)C1C/C(=C\CC(C(C)C)C(C)C)C(=O)O1 (stereo not given in full) |
| 1000 |  | 1000 | CCCCCCCCCCCCCC(=O)O[C@@H](CO)C1CCC(=O)O1 (stereo not given in full) |
|  |  | 13 | CCCCCCCCC/C=C1/CC(CO)(COC(=O)CC(C)C)OC1=O (stereo not given) |
| 499 |  |  | CCCCCCCCC(=O)O[C@@H](CO)C1C/C(=C/CC(C(C)C)C(C)C)C(=O)O1 (stereo not given in full) |
| 1760 |  | 1760 | CCCCCCCC/C=C1/CC([C@H](CO)OC(=O)CCCCCCCC)OC1=O (stereo not given in full) |
|  |  | 565 | CCCCCCCC/C=C1/CC([C@H](CO)OC(=O)CC(C)C)OC1=O (stereo not given in full) |
|  |  | 2.3 | CCCCCCCCCC(=O)OCC1(CO)C/C(=C/CC(C)C)C(=O)O1 (stereo not given) |
|  |  | 579 | CCCCCCCC/C=C1\CC([C@H](CO)OC(=O)CC(C)C)OC1=O (stereo not given in full) |
|  |  | 24 | CCCCCCC/C=C/CCCCCCC/C=C1/CC(CO)(COC(C)=O)OC1=O (stereo not given) |
| 679 | 5.86 |  | CC(C)C(C/C=C1\CC([C@H](CO)OC(=O)CC(C(C)C)C(C)C)OC1=O)C(C)C (stereo not given in full) |
|  |  | 96 | CCCCCCCC/C=C/CCCCCCCC(=O)OCC1(CO)CCC(=O)O1 (stereo not given) |
| 565 |  |  | CCCCCCCC/C=C1/CC([C@H](CO)OC(=O)CC(C(C)C)C(C)C)OC1=O (stereo not given in full) |
